# Calb FLC – C. albicans growth modulation with fluconazole; growth inhibition, % (no concentration beside the values); AID 1979; 300,000 compounds, 0.57% hits; C. albicans CaCi-2 (fluconazole-resistant clinical isolate) + fluconazole, Alamar Blue growth, 48 h;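 active = growth inhibition above about 58% in most replicates, limit read from the data, passing the limit was not always enough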;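 also: all wells also contain fluconazole at 8 µg/ml as a sub-toxic cotreatment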
# L major viab – Leishmania major promastigote growth inhibition | inhibition, % at 10 µM | Leishmania major promastigotes, resazurin fluorescence viability | 200,000 compounds, 9% hits | AID 1063; in the data active = inhibition above about 50%;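 also: promastigotes grown with compound for 44 hours at 28 °C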
# NLRP3 yeast inh – blocks the NALP3 inflammasome reconstituted in yeast; Yeast reconstituted NLRP3/ASC/caspase-1, beta-gal luminescence, 24 h; inhibition, % at 10 µM; 330,000 compounds, 0.39% hits;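 active = inhibition of 50% or more; inactive = inhibition below 50%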
# T cruzi inh – T. cruzi replication inhibition | T. cruzi beta-gal in NIH3T3, luminescence, 90 h | inhibition, % (concentration not given with the values) | 300,000 compounds, 1.4% hits | AID 1885;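 active = mean inhibition across valid replicates above about 55%, limit read from the data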;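 also: signal also drops with host cell toxicity which is not excluded here; higher percent means less beta-gal luminescence so fewer parasites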
#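 System: mouse NIH/3T3 fibroblasts infected with β-gal-expressing T. cruzi Tulahuen C4 / Input: NIH/3T3 cells, 5,000 per well / Buffer or medium: Low-serum DMEM with 2% FBS / Probe or stimulus: 5000 reporter trypomastigotes per well / Schedule: ≥90 h infection period, 3 h prior cell attachment / Measured by: GalScreen luminescence, 60 min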
# NALP1 yeast inh – blocks the NALP1 inflammasome reconstituted in yeast; S. cerevisiae NALP1/ASC/caspase-1 growth, X-gal OD620, 72 h; inhibition, % at 10 µM; 280,000 compounds, 0.61% hits; AID 2071; in the data active = inhibition mostly above about 24%, no sharp cut-off; inactive = mostly below about 32%
# PolyA inhibitor – inhibitors of polyadenylation in S. cerevisiae | 300,000 compounds, 0.02% hits | activity score, % at 12 µM | S. cerevisiae SKY197-pL101 polyadenylation reporter, beta-gal luminescence; efflux-impaired pdr1/pdr3 knockout yeast; score 100 = 6 SD above DMSO;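 active = lowest replicate activity score at least 50, where 100 means six control SD above control mean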;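 also: yeast exposed to compound for 9 h at 30 °C; higher score means more reporter readthrough which indicates perturbed polyadenylation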
# A number is an active result; 0 = inactive; ? = inconclusive; - = not tested or not shown. The sample as a whole holds a higher share of hits than the screen did.
SMILES,Calb FLC,L major viab,NLRP3 yeast inh,T cruzi inh,NALP1 yeast inh,PolyA inhibitor
COc1cc2cc(C(=O)N(C)C3CCS(=O)(=O)C3)[nH]c2cc1OC (configuration not stated),0,-,0,0,0,0
Cc1cc(C(=O)CN2CCC(C)CC2)c(C)n1-c1ccc(F)cc1,0,91,0,0,0,0
Cc1ccc(NC(=O)N2CCc3ccccc3C2)cc1C,0,-,0,0,0,0
COc1ccc2cc3cc(C(=O)NCCCN4CCc5ccccc5C4)sc3nc2c1,0,95.5,0,0,0,0
CC(=O)N=c1c(C#N)cc2c(=O)n3ccccc3nc2n1CCCOC(C)C,0,-,0,0,0,0
Cc1cc(=O)n(C)c(=O)n1CCCCCCOc1ccc([N+](=O)[O-])cc1,0,0,0,0,0,0
COC(=O)C1(C(C[N+](=O)[O-])c2ccc(C)cc2)C(=O)NCC1c1ccco1 (configuration not stated),0,-,0,0,46,0
CN(C)CC/C=C1\c2ccccc2COc2ccccc21,0,100.0,0,0,0,0
CC(C)(C)c1ccc(OCCC(=O)NCC(c2cccs2)N2CCOCC2)cc1 (configuration not stated),0,-,0,0,-,0
CCOc1ccccc1CNC(=O)C1CCN(c2nnc(C)c3c(C)n(-c4ccc(C)cc4)nc23)CC1,0,-,0,57,0,0
O=C(COC(=O)c1ccc(Br)o1)NCc1ccccc1Cl,-,-,0,-,-,-
COc1cc(CNCCO)cc(Br)c1OCc1ccccc1,0,97.1,0,0,0,0
c1ccc(NCc2cccnc2)cc1,-,0,0,-,0,-
CCOC(=O)c1c(NC(=O)CSc2nncs2)sc(C)c1-c1ccccc1,0,75,0,0,0,0
O=c1c2ccccc2nnn1CSc1nnc(-c2cccc(S(=O)(=O)N3CCCCC3)c2)o1,0,71.2,0,0,0,0
COc1cc(C)nc(NS(=O)(=O)c2ccccc2Cl)n1,0,-,0,0,39,0
Cc1ccc(NC(=O)CSc2nnc(-c3cccnc3)n2CCN2CCCCC2)cc1,0,0,0,0,0,0
CC1CCCCC12NC(=O)N(CC(=O)Nc1ccccc1F)C2=O (configuration not stated),-,-,0,-,-,-
COc1cc(NC(=O)N[C@@H](Cc2c[nH]c3ccccc23)C(=O)O)c(C(=O)O)cc1OC,0,-,0,0,0,0
CCN(CC)c1cc(C)c2cc(NC(=O)c3ccc(Br)o3)ccc2n1,0,80,0,?,0,0
CC1CCc2c(sc3nc(C(C)(C)C)nc(N4CCN(C(=O)CCl)CC4)c23)C1 (configuration not stated),0,-,0,0,0,0
O=C(CNC(=O)c1ccccc1Br)N/N=C/c1cc(Br)ccc1O,0,58,0,0,0,0
CC(=O)c1cc(CN2CCN(C3CCCCC3)C(CCO)C2)cs1 (configuration not stated),0,0,0,0,0,0
CCOc1ccc(NC(=O)CN(C)C(=O)C(C)N2C(=O)c3ccccc3C2=O)cc1OCC (configuration not stated),-,-,0,-,-,-
COC(=O)c1ccc(/C=C/C(=O)c2ccc(OC)c(OC)c2)cc1,0,0,0,0,0,0
SMILES,Calb FLC,L major viab,NLRP3 yeast inh,T cruzi inh,NALP1 yeast inh,PolyA inhibitor
O=C(c1cccs1)N1CCC(c2ccccc2)C1 (configuration not stated),0,0,0,0,0,0
CCOC(=O)C1(Cc2cccc(OC)c2)CCN(Cc2cccc(OC)c2O)CC1,0,72,0,0,0,0
COc1ccc(Nc2cccc(Cl)c2)c(C(=O)O)c1,0,51,0,0,0,0
CN1CCN(c2nc(N3CCN(CCO)CC3)nc3ccccc23)CC1,0,100.2,0,0,0,0
O=C(N[C@@H](Cc1ccccc1)C(=O)NCCc1c[nH]c2ccccc12)c1ccco1,0,-,0,0,0,0
CC(Oc1ncnc2ccccc12)C(=O)Nc1cccc(S(=O)(=O)N2CCOCC2)c1 (configuration not stated),0,77.8,0,0,0,0
Cc1cc(C)c2cc(CN(CCO)C(=O)Nc3ccc(F)cc3)c(=O)[nH]c2c1,0,0,0,0,0,0
Cn1cc(CNCc2cn(C)nc2-c2ccc(C3CCCCC3)cc2)cn1,0,94,0,0,0,0
CCc1cccc(OCCCCNCCCOC)c1,0,99,0,0,0,0
COc1ccccc1NC(=S)N(Cc1ccccc1)Cc1cccnc1,0,0,0,0,0,0
CC(C)Cc1ccc(CN2CCCC(NC(=O)CCN3CCCCC3=O)C2)cc1 (configuration not stated),0,-,0,0,0,0
CCN(CC(=O)Nc1ccc(NC(C)=O)cc1)C(=O)CC1OC(=O)c2ccccc21 (configuration not stated),0,-,0,0,-,0
CCc1oc2c(C)c(O)ccc2c(=O)c1-c1ccc2ccccc2n1,0,0,0,0,0,0
O=[N+]([O-])c1ccccc1S(=O)(=O)n1nnc2ccccc21,0,0,0,0,0,0
CCN1CCN(C(=O)C2CCN(Cc3nc(-c4cccc(Cl)c4)oc3C)CC2)CC1,0,66,0,0,0,0
CCn1c2ccccc2c2cc(NC(=O)c3cc(OC)cc(OC)c3)ccc21,0,0,0,0,0,0
Cc1cc(=O)oc2cc(OCC(=O)Nc3ccccc3C(N)=O)c(Cl)cc12,0,-,0,0,0,0
CCOc1ccccc1CN1CCN(S(=O)(=O)CC)CC1,0,82.0,0,0,0,0
COc1ccccc1N1CCN(C(CNC(=O)C2CCCCC2)c2cccnc2)CC1 (configuration not stated),0,51,0,0,-,0
C=C1CC2C3CC[C@@]4(OCOC45COCO5)[C@@]3(C)C(O)CC2[C@@]2(C)CCC(=O)C=C12 (some centres not stated),0,0,0,0,0,0
COc1ccc(OC)c(C(c2nnnn2Cc2ccco2)N2CCN(C)CC2)c1 (configuration not stated),0,0,0,0,0,0
O=C(CO/N=C/c1ccccc1O)N1CCc2ccccc21,0,75,0,0,0,0
CS(=O)(=O)N1CCc2cc(C(=O)N3CCN(c4ccccc4F)CC3)ccc21,0,-,0,0,0,0
CN1CCN(NS(=O)(=O)c2ccc(Cl)s2)CC1,0,55.4,0,0,0,0
CCc1ccc(NC2=CC(=O)C(=O)c3ccccc32)cc1,-,-,0,-,-,-
SMILES,Calb FLC,L major viab,NLRP3 yeast inh,T cruzi inh,NALP1 yeast inh,PolyA inhibitor
Cc1ccccc1-c1nc(CN2CCC(C(=O)NC3CCN(Cc4ccccc4)CC3)CC2)c(C)o1,0,100,0,0,-,0
O=C(NC(=S)N1CCCCC1)c1cccs1,0,54.9,0,0,0,0
COc1ccccc1N1CCN(C(=O)c2ccc(CS(=O)(=O)c3ccccc3OC)o2)CC1,0,0,0,0,0,0
Cn1c(=O)c2c(SCC(=O)N3CCCc4ccccc43)nc(C3CC3)nc2n(C)c1=O,0,61.3,0,0,-,0
Cc1ccc(NC(=O)c2nn(C34CC5CC(CC(C5)C3)C4)cc2[N+](=O)[O-])cc1,0,59.1,0,0,0,0
COc1ccc(CN2CCC(C(=O)Nc3ccc(Oc4cccnc4)cc3)CC2)c(C)c1C,0,-,0,0,0,0
O=C1Nc2ccccc2/C1=C\c1cccn1-c1ccc(OC(F)(F)F)cc1,0,0,0,0,0,0
